The source made the active and inactive calls. No cut-off for these calls is given here.
Key:
Toll-like receptor 7 = target: T1, Toll-like receptor 7 (Homo sapiens, UniProt Q9NYK1); assay: Agonist activity at human TLR7 expressed in HEK293 cells co-expressing secreted alkaline phosphatase assessed as induction of NF-kappaB/AP-1 promoter activity by measuring increase in secreted alkaline phosphatase level by spectrophotometric method; type: cell-based
T1 sequence (Q9NYK1 whole entry): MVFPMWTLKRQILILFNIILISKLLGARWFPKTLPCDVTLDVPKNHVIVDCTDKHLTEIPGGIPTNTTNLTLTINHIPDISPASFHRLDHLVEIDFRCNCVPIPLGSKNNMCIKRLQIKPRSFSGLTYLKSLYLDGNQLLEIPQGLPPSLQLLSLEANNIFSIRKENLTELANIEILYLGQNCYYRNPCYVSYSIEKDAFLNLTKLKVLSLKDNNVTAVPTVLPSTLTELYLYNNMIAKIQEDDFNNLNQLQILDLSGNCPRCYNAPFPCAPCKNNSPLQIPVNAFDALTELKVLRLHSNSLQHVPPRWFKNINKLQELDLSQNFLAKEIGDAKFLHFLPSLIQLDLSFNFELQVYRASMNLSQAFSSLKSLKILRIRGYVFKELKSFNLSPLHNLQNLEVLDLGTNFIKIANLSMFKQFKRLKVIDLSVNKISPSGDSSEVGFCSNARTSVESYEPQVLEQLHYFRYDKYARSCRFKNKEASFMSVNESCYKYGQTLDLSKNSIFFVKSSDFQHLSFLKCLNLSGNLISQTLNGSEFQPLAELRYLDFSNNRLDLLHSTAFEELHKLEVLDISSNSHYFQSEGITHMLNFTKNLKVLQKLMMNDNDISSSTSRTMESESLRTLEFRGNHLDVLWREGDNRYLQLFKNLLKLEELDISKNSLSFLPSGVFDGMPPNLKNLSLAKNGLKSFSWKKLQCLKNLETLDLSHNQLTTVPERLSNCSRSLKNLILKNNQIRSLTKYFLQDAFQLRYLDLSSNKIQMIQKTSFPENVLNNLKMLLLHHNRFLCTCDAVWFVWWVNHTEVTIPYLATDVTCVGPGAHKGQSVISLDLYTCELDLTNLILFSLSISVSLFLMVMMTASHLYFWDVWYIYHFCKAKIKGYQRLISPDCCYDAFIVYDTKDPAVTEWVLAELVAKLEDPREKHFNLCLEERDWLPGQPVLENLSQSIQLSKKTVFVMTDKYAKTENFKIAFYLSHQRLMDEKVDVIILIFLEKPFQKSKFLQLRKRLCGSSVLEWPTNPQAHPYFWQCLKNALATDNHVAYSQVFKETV
Outline: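 HEK293 cells stably co-transfected with the relevant human TLR (2, 3, 4, 5, 7, 8 or 9) plus an NF-κB/AP-1-driven secreted alkaline phosphatase reporter, kept in selection medium. Cells at ~10⁵ cells/ml were exposed to graded concentrations of stimuli in 384-well format, liquid-handler assisted. Supernatant sAP was read at 620 nm with an alkaline phosphatase-specific chromogen.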

[1] = target: T2, Toll-like receptor 7 (Homo sapiens) (UniProt Q9NYK1); assay: Agonist activity at human TLR7 expressed in HEK293 cells co-expressing secreted alkaline phosphatase assessed as induction of NF-kappaB/AP-1 promoter activity by measuring increase in secreted alkaline phosphatase level at 100 uM by spectrophotometric method; type: cell-based
T2 sequence (whole entry): T1 sequence (Q9NYK1 whole entry)

[2] = target: T3, Toll-like receptor 8 (Homo sapiens) (UniProt Q9NR97); assay: Agonist activity at TLR8 in human PBMC assessed as induction of IL-12p40 production after 16 hrs by multiplexed immunoassay
T3 sequence (whole entry): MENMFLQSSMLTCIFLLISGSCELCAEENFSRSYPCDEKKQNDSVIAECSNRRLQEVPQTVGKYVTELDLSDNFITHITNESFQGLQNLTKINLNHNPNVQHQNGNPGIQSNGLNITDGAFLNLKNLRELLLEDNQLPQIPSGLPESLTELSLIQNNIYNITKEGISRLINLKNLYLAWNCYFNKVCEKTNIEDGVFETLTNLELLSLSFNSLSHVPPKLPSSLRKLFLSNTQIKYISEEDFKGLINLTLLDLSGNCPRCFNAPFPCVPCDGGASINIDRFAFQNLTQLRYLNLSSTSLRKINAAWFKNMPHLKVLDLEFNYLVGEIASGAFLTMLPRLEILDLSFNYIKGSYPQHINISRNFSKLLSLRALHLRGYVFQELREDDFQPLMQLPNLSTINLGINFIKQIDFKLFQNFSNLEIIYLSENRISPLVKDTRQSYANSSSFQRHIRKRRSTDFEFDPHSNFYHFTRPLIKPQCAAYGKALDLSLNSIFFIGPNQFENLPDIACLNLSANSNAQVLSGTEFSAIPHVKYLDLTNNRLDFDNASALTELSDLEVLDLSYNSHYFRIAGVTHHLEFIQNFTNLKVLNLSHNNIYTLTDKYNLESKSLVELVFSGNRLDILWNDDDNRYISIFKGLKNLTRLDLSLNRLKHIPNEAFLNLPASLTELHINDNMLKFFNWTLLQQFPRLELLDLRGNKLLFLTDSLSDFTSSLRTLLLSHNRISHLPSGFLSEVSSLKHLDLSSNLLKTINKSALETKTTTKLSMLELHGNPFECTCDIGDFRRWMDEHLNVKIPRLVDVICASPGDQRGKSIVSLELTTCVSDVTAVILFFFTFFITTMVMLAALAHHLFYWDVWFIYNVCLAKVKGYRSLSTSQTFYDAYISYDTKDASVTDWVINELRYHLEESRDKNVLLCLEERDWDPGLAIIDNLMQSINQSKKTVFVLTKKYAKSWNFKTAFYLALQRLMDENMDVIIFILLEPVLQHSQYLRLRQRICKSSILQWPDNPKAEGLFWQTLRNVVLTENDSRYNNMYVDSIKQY
Outline: (§1)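 Fresh human PBMCs were isolated from venous blood in cell preparation tubes. They were stimulated at 10^5 cells per well for 16 h with graded compound concentrations. Supernatants were taken off by centrifugation and assayed in duplicate on a 41-analyte magnetic bead cytokine/chemokine multiplex panel. Panel analytes include IFN-α2, IFN-γ, IL-12 (p40) and TNF-α.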

[3] = target: T3, Toll-like receptor 8 (Homo sapiens); assay: Agonist activity at TLR8 in human PBMC assessed as induction of TNF-alpha production after 16 hrs by multiplexed immunoassay; outline: as §1
[4] = target: T2, Toll-like receptor 7 (Homo sapiens); assay: Agonist activity at TLR7 in human PBMC assessed as induction of IFN-alpha production after 16 hrs by multiplexed immunoassay; outline: as §1
[5] = target: T3, Toll-like receptor 8 (Homo sapiens); assay: Agonist activity at TLR8 in human PBMC assessed as induction of IFN-gamma production after 16 hrs by multiplexed immunoassay; outline: as §1
[6] = target: T3, Toll-like receptor 8 (Homo sapiens); assay: Agonist activity at human TLR8 expressed in HEK293 cells co-expressing secreted alkaline phosphatase assessed as induction of NF-kappaB/AP-1 promoter activity by measuring increase in secreted alkaline phosphatase level at 100 uM by spectrophotometric method; type: cell-based
Outline: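 HEK293 cells stably co-transfected with human TLR8 and NF-κB/AP-1-driven secreted alkaline phosphatase, kept in selection medium. Cells seeded at ~10⁵ cells/ml in 384-well plates with graded stimulus concentrations. Supernatant sAP read spectrophotometrically at 620 nm with an alkaline phosphatase-specific chromogen. TLR-2/-3/-4/-5/-9 reporter lines served as counter-screens.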

For CCCCNc1nc(N)nc(C)c1CCCN(C)CCOC, the EC50 (Toll-like receptor 7) was 1.24 µM.

CCCCNc1nc(N)nc(C)c1CCCn1cncn1 showed an EC50 (Toll-like receptor 7) of 1.16 µM.

In the case of CCCCNc1nc(N)nc(C)c1CCCn1ccc2ccccc21, the EC50 (Toll-like receptor 7) is reported as 0.14 µM.

With C#Cc1c(C)nc(N)nc1NCCCC the Activity [1] was “inactive”.

Molecule CCCCNc1nc(N)nc(C)c1CCCCCc1ccccc1 has an EC50 (Toll-like receptor 7) of 0.265 µM.

For CCCCNc1nc(N)nc(C)c1CCCn1c(C)nc2ccccc21, the Activity [2] was “Active”, the EC50 (Toll-like receptor 7) was 0.379 µM and the Activity [3] was “Active”. The Activity [4] was “Active” and the Activity [5] was “Active”.

In the case of CCCCNc1nc(N)nc(C)c1CCCC1CCCCC1, the EC50 (Toll-like receptor 7) is reported as 1.1 µM and the Activity [6] is reported as “inactive”.

Work on CCCCNc1nc(N)nc(C)c1CCCC yielded an EC50 (Toll-like receptor 7) of 0.59 µM.

Molecule CCCCNc1nc(N)nc(C)c1CC has an EC50 (Toll-like receptor 7) of 1.27 µM.

For CCCCNc1nc(N)nc(C)c1CCCCO, the EC50 (Toll-like receptor 7) was 1.02 µM.

In the case of CCCCNc1nc(N)nc(C)c1C#C[Si](C)(C)C, the Activity [1] is reported as “inactive”.

For CCCCNc1nc(N)nc(C)c1CCCN(CC)CC, the Activity [1] was “inactive”.

With CCCCNc1nc(N)nc(C)c1CCCN1CCNCC1 the EC50 (Toll-like receptor 7) was 1.64 µM.

CCCCNc1nc(N)nc(C)c1C#CCN1CCCCC1 was tested, and the Activity [1] was “inactive”.

CCCCNc1nc(N)nc(C)c1CCCN1C(=O)c2ccccc2C1=O gave an EC50 (Toll-like receptor 7) of 1.29 µM.

With CCCCNc1nc(N)nc(C)c1CCCN1CCSCC1 the EC50 (Toll-like receptor 7) was 0.714 µM.

CCCCNc1nc(N)nc(C)c1CCCN1CCN(C(=O)OC(C)(C)C)CC1 was tested, and the Activity [1] was “inactive”.

CCCCNc1nc(N)nc(C)c1CCCN1CCN(C)CC1 gave an EC50 (Toll-like receptor 7) of 0.251 µM.

For CCCCNc1nc(N)nc(C)c1C#CCc1ccccc1, the Activity [6] was “inactive” and the Activity [1] was “inactive”.

CCCC#Cc1c(C)nc(N)nc1NCCCC was tested, and the Activity [1] was “inactive”.

CCCCCc1c(C)nc(N)nc1NCCCC gave an EC50 (Toll-like receptor 7) of 0.51 µM.

For CCCCNc1nc(N)nc(C)c1CCCCc1ccccc1, the EC50 (Toll-like receptor 7) was 0.262 µM.

For CCCCNc1nc(N)nc(C)c1CCc1ccccc1, the EC50 (Toll-like receptor 7) was 2.82 µM.

CCCCNc1nc(N)nc(C)c1CCCN1CCOCC1 was tested, and the EC50 (Toll-like receptor 7) was 0.046 µM.

Molecule CCCCNc1nc(N)nc(C)c1C has an EC50 (Toll-like receptor 7) of 3.4 µM.

With CCCCNc1nc(N)nc(C)c1CCCn1cccn1 the EC50 (Toll-like receptor 7) was 0.398 µM.

CCCCNc1nc(N)nc(C)c1CCCN1CCCC1 was tested, and the EC50 (Toll-like receptor 7) was 0.562 µM.

With CCCCNc1nc(N)nc(C)c1C#CCN1CCOCC1 the Activity [1] was “inactive”.

With CCCCNc1nc(N)nc(C)c1CCCc1ccccc1 the EC50 (Toll-like receptor 7) was 0.194 µM, the Activity [4] was “Active” and the Activity [5] was “inactive”.

For CCCCNc1nc(N)nc(C)c1CCCN1CCCCC1, the Activity [2] was “Active”, the EC50 (Toll-like receptor 7) was 0.71 µM and the Activity [3] was “Active”. For the same molecule, the Activity [5] was “Active”.

CCCCNc1nc(N)nc(C)c1CCC(C)(C)O gave an EC50 (Toll-like receptor 7) of 3.26 µM.

For CCCCNc1nc(N)nc(C)c1CCCC(C)(C)O, the EC50 (Toll-like receptor 7) was 2.89 µM.

Work on CCCCNc1nc(N)nc(C)c1CCCN1CCN(c2ccccc2)CC1 yielded an EC50 (Toll-like receptor 7) of 1.16 µM.

CCCCNc1nc(N)nc(C)c1CCCN(C)C gave an EC50 (Toll-like receptor 7) of 0.958 µM.

With CCCCNc1nc(N)nc(C)c1CCCCN1CCOCC1 the EC50 (Toll-like receptor 7) was 1.4 µM.

CCCCNc1nc(N)nc(C)c1CCCN1CCCCCC1 showed an EC50 (Toll-like receptor 7) of 0.73 µM.

In the case of CCCCNc1nc(N)nc(C)c1CCCN1Cc2ccccc2C1, the Activity [2] is reported as “Active”, the EC50 (Toll-like receptor 7) is reported as 0.375 µM and the Activity [3] is reported as “Active”. The Activity [5] was “Active”.

Reference: ChEMBL document CHEMBL4007404, “Identification of High-Potency Human TLR8 and Dual TLR7/TLR8 Agonists in Pyrimidine-2,4-diamines” (J Med Chem, 2017)
